# Shown are actives, neighbours in structure and some others; about 1.6% of the full set was active somewhere.
# Tb MetRS inh – T. brucei MetRS inhibitors, primary screen, biochemical, luminescence. methionyl-tRNA synthetase (Trypanosoma brucei brucei). purified T. brucei MetRS, ATP depletion, Kinase-Glo luminescence. inhibition, % at 11.9 µM. 0.4% of 360,000 active. AID 624268, 2012;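 active = inhibition above a per-plate cutoff of the control wells' mean inhibition plus 3 SD, cut at about 5.5% in these data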;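 note: 0% = DMSO wells median and 100% = median of wells with control inhibitor compound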
#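 Material: parasite MetRS enzyme / Replication: singlicate, one well per compound / Signal: luminescence of leftover ATP / Schedule: 2 h aminoacylation at 25 °C after 15 min preincubation / Medium: HEPES-MgCl2-KCl buffer plus DTT, spermine, BSA, pyrophosphatase / Doses: 11.9 µM single point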
# MT1-MMP act inh – blockers of MT1-MMP proenzyme processing, primary screen, HT1080 RFP-PRO-GFP cells, GFP/RFP fluorescence; Matrix metalloproteinase-14 (Homo sapiens), P50281; GFP/RFP ratio fluorescence, overnight; percent of plate control window, DMSO zero; GFP/RFP ratio change, % at 20 µM; 0.061% of 360,000 active; AID 651647, 2012;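 active = GFP/RFP ratio change of at least 30% with cell ATP level not reduced by more than half and red fluorescence within 50% of control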
#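 Material – HT1080 RFP-PRO-GFP cells · Control set – DMSO wells and RFP-L50D-GFP cells · Incubation – overnight cell settling, then overnight compound exposure, 37 °C, 5% CO2 · Compound dosing – single-point 20 µM compound, 1% DMSO · Read-out – GFP/RFP fluorescence ratio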
# Rin1 Abl inh – inhibitors of Rin1-Abl protein binding, primary screen, biochemical, TR-FRET. inhibition, % at 7.35 µM. Tyrosine-protein kinase ABL1 (Homo sapiens) + Ras and Rab interactor 1 (Homo sapiens), …. 0.4% of 360,000 active; in the data active = inhibition above about 5%, passing the limit was not always enough
# SKN-1 inh – suppressors of acrylamide-induced Pgst-4::GFP reporter in worms, primary screen, SKN-1 inhibitor project, whole organism, uHTS, GFP/RFP fluorescence ratio, strain VP596. inhibition, % at 21.8 µM. 0.49% of 360,000 active. C. elegans VP596 Pgst-4::GFP/RFP ratio, 24 h. AID 624304, 2012;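 active = interference check ratio from 0.5 to 1.5 plus GFP to RFP signal ratio inhibition reaching or exceeding a fixed threshold, cut at about 30% in these data, passing the limit was not always enough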
# Arrestin-AP2 inh – inhibitors of beta-arrestin/AP2 binding, primary screen, biochemical, GPCR trafficking, flow cytometry. beta-arrestin 1 C-terminal peptide binding to AP2 beta2-adaptin appendage (human). FITC-arrestin peptide / GST-AP2 beads; AP2 beta2 appendage carries R879A mutation. AID 504490, 2011. 0.31% of 340,000 active. inhibition, % at 10 µM;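 active = inhibition above a set limit, near 3 SD of compounds lacking own fluorescence, cut at about 54% in these data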;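 note: plate controls were DMSO wells for no effect and 5 µM unlabelled arrestin peptide for full effect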
#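 System: GST-tagged AP2 beta2-adaptin appendage (R879A) on 4 µm glutathione beads / Reagent: FITC-arrestin peptide, 50 nM / Detection: HyperCyt-sampled flow cytometry, FL1 channel, ex 488/em 535 nm / Timing: 12 min plus 1 h, RT / Buffer or medium: PBS plus Tween 20 (0.05%) and BSA (0.1%)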
# Arr-AP2 CP1 – inhibitors of arrestin peptide binding to AP2, confirmation, biochemical, cherry pick 1, flow cytometry beads; inhibition, % at 10 µM; 2% of 1,300 active; GST-AP2 beads, FITC arrestin peptide binding; GST-fused beta2-adaptin appendage, R879A mutant; shares compounds with Arrestin-AP2 inh;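 active = inhibition above a set limit, roughly 3 SD of non-fluorescent compound noise, cut at about 38% in these data; inactive = inhibition at or below that limit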;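 note: loss of bead fluorescence from 50 nM FITC arrestin peptide bound to appendage; 0% = negative control wells and 100% = excess unlabelled arrestin peptide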
# GST-FITC bead – GST-fluorescein capture on glutathione beads, confirmation, artefact control for arrestin-AP2 inhibitor project, biochemical, cherry pick 1, flow cytometry; GST-fluorescein binding to GSH beads, fluorescence, counter-screen; 2% of 1,300 active; inhibition, % at 10 µM; shares compounds with Arrestin-AP2 inh;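 active = inhibition above 50%, about 3 SD of the inhibition seen with non-fluorescent compounds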;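 note: fluorescein maleimide labelled GST captured on 4 micron glutathione beads; higher means more loss of bead fluorescence from quenching or blocked binding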
# * marks the source's active call; other numbers are inactive results; . = not tested or not shown.
SMILES,Tb MetRS inh,MT1-MMP act inh,Rin1 Abl inh,SKN-1 inh,Arrestin-AP2 inh,Arr-AP2 CP1,GST-FITC bead
COc1ccc(CCC(=O)N2CCN(S(=O)(=O)c3cccc(Cl)c3)CC2)cc1,0,-3,-1,7,56*,-8,0
O=C(Nc1ccccc1)C1=C[C@H](c2csc3ccccc23)C[C@H](OCc2ccc(CO)cc2)O1,0,8,-1,32,-5,.,.
O=C(CSc1nc(O)c(-c2ccccc2)c(=O)[nH]1)N1CCOCC1,0,-2,-2,1,-46,.,.
O=S(=O)(Nc1ccc2c(c1)OCCO2)c1c(F)cccc1F,-1,4,0,17,59*,-11,1
CN(Cc1cccc(F)c1)C(=O)c1ccc(S(=O)(=O)N2CCOCC2)cc1,0,3,1,-12,63*,-4,-7
O=C1CC(c2ccco2)CC2=C1C1c3ccccc3C(=O)N1c1ccccc1N2 (stereo not given),0,3,4,4,99*,6,-4
Cc1ccc(C(=O)NCC(=O)OC(C)C(=O)NC2CCCCC2C)cc1C (stereo not given),0,3,2,15,-13,.,.
COC(=O)C[C@H]1CC[C@@H](NC(=O)c2ccncc2)[C@@H](CO)O1,-1,1,.,13,.,.,.
COc1cccc(-c2nnn(CC(=O)N(C3CCCCC3)C3CCS(=O)(=O)C3)n2)c1 (stereo not given),0,4,2,-5,.,.,.
COc1ccc(-c2csc3ncnc(N4CCN(c5ccccc5O)CC4)c23)cc1,0,-7,-3,0,56*,-12,-3
O=C(O)C(=Cc1ccc([N+](=O)[O-])cc1)c1cccc(Cl)c1,0,2,4,10,.,.,.
CC(C)=CCCC(C)CN1CCC(n2nccc2NC(=O)c2cccnc2)CC1 (stereo not given),0,3,-3,-17,60*,-10,-5
Cc1nc([N+](=O)[O-])c(Sc2nc3ccc([N+](=O)[O-])cc3[nH]2)n1Cc1ccccc1,1,7,1,5,4,.,.
COc1cccc(CN2CCN(S(=O)(=O)c3ccc(NC(C)=O)cc3)CC2)c1OC,1,-1,5,11,9,.,.
CC(C)C(=O)N1CCCC1(C)C(=O)Nc1ccccc1 (stereo not given),0,-2,2,18,.,.,.
CC12CCC(=O)N1C(C(=O)OCC(=O)Nc1ccc(Cl)c(Cl)c1)CS2 (stereo not given),1,1,-3,-8,-10,5,-5
Cc1ccc(S(=O)(=O)N(C)CC(=O)O/N=C(\N)c2ccccn2)cc1,0,-1,-1,-4,97*,6,-7
Cc1ccc(C(=O)COC(=O)CCN2C(=O)C3C4C=CC(C5CC45)C3C2=O)cc1 (stereo not given),-1,1,3,1,57*,2,-1
O=C(O)CN1C(=O)C2C3CC(C2C1=O)C1C(c2ccc(Cl)cc2)c2sc(=O)[nH]c2SC31 (stereo not given),0,-4,-1,2,0,.,.
CCn1c(=O)n(CC)c2cc(N3CCCC3)c(NC(=O)c3ccccc3C)cc21,-1,5,0,26,4,21,-1
CCc1ccc(C(=O)OCC(=O)c2c(N)n(CC(C)C)c(=O)n(C)c2=O)cc1,0,-6,-2,0,-13,-3,-2
CC(C)Nc1nnc(SC(C)C(=O)Nc2ccc(Cl)cn2)s1 (stereo not given),0,-3,3,-14,55*,0,5
CC1CC(C)CN(CCCNC(=O)c2ccc(CS(=O)(=O)Cc3ccccc3F)o2)C1 (stereo not given),-1,3,-6,-6,59*,-3,-11
Nc1[nH]c(C(=O)c2ccccc2)c(-c2ccccc2C(F)(F)F)c1C(=O)NCCc1c[nH]c2ccccc12,-1,-7,.,13,.,.,.
COc1cc(OC)cc(C(=O)Nc2nc3ccc(S(C)(=O)=O)cc3s2)c1,1,2,-4,2,104*,3,-2
SMILES,Tb MetRS inh,MT1-MMP act inh,Rin1 Abl inh,SKN-1 inh,Arrestin-AP2 inh,Arr-AP2 CP1,GST-FITC bead
Cc1cc(/C=C(\C#N)C(=O)NCc2ccco2)c(C)n1-c1ccc(C(=O)O)cc1,0,-3,2,3,-10,.,.
C[C@@H]1Cn2cnc(C(=O)N[C@@H](C)c3ccccc3)c2C(=O)N1,-1,1,-3,5,.,.,.
CC(C)=CCOc1ccc2c(C)c(CCC(=O)N3C[C@H]4C[C@@H](C3)c3cccc(=O)n3C4)c(=O)oc2c1C,-1,3,0,12,.,.,.
COc1ccccc1[C@@]1(C)ON(c2ccccc2C(F)(F)F)C1=O,0,5,1,-14,7,.,.
CCNC(=O)C(=O)NCc1ccncc1,1,0,7,-2,62*,4,-1
N=c1c2cn[nH]c2nc(SCC(=O)c2ccc(Br)cc2)n1-c1ccc(Br)cc1,0,-1,0,10,74*,-3,0
CC(=O)NCCNc1nc2cc(-c3ccc(Cl)cc3C)sc2c(=O)n1C,1,1,-1,14,.,.,.
COc1ccccc1N1CCN(C(=O)CSc2ncnc3scc(-c4ccccc4)c23)CC1,0,1,1,6,60*,5,2
COc1ccc(NC(=O)Nc2cc(C)ccn2)cc1,0,-2,-3,2,0,.,.
COc1ccc(CNC(=O)CCC(=O)N2CCN(S(=O)(=O)c3cc([N+](=O)[O-])ccc3C)CC2)cc1,0,-2,3,2,4,.,.
CCS(=O)(=O)Nc1cccc(C2=NN(C(C)=O)C(c3cccs3)C2)c1 (stereo not given),-1,1,6,2,54*,-4,-10
CCOC(=O)CCCCCC(=O)Nc1ccc2c(c1)C(=O)N([C@@H](C)CO)C[C@@H](C)[C@H](CN(C)C(=O)c1ccncc1)OCCCC[C@H](C)O2,-1,3,5,2,.,.,.
CC(=O)c1c(OC(=O)c2ccco2)c2ccccc2n1C,0,2,-3,-1,63*,-2,6
COc1ccc2cc(-c3cc(C(=O)OCC(=O)NC4CCS(=O)(=O)C4)c4ccccc4n3)ccc2c1 (stereo not given),-1,-8,-5,21,106*,60*,188*

# From PubChem
